Reference: ChEMBL document CHEMBL4265871, “Novel alkylated azoles as potent antifungals” (Eur J Med Chem, 2017)
≈ marks a conversion by molar mass, not a printed value.

Legend:
Aspergillus nidulans = experiment: Antifungal activity against Aspergillus nidulans ATCC 38163 incubated for 48 hrs by CLSI M38-A2 protocol based method; assay type: functional; settings: ATCC 38163, 48 h; for MIC: read-out: MIC100
Candida parapsilosis = experiment: Antifungal activity against Candida parapsilosis ATCC 22019 incubated for 48 hrs by modified CLSI M27-A3 protocol based method; assay type: functional; settings: Lodderomyces parapsilosis, ATCC 22019, 48 h; for MIC: read-out: MIC100
Summary of the method: (§1)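 For C. albicans ATCC 10231, C. krusei ATCC 6258 and C. parapsilosis ATCC 22019, MIC-0 was read, meaning complete growth inhibition. For azole controls, MIC-2 (50% growth inhibition) was reported instead. Caspofungin and voriconazole were tested here; other controls came from earlier work.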

Candida albicans [1] = experiment: Antifungal activity against Candida albicans ATCC 10231 incubated for 48 hrs by modified CLSI M27-A3 protocol based method; assay type: functional; settings: ATCC 10231, 48 h, read-out: MIC100; summary of the method: as §1
Candida albicans [2] = experiment: Antifungal activity against ITC and FLC-resistant Candida albicans ATCC MYA-1003 incubated for 48 hrs by modified CLSI M27-A3 protocol based method; assay type: functional; settings: ATCC MYA-1003, 48 h
Summary of the method: (§2)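 Because these Candida strains show trailing growth, MIC-2 was read, meaning 50% growth inhibition. Caspofungin and voriconazole were tested here; other controls came from earlier work.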

Candida albicans [3] = experiment: Antifungal activity against ITC and FLC-susceptible Candida albicans ATCC MYA-2876 incubated for 48 hrs by modified CLSI M27-A3 protocol based method; assay type: functional; settings: ATCC MYA-2876, 48 h; summary of the method: as §2
Candida albicans [4] = experiment: Antifungal activity against ITC and FLC-resistant Candida albicans ATCC MYA-90819 incubated for 48 hrs by modified CLSI M27-A3 protocol based method; assay type: functional; settings: ATCC MYA-90819, 48 h
Candida albicans [5] = experiment: Antifungal activity against ITC and FLC-resistant Candida albicans ATCC 1237 incubated for 48 hrs by modified CLSI M27-A3 protocol based method; assay type: functional; settings: ATCC 1237, 48 h; summary of the method: as §2
Candida albicans [6] = experiment: Antifungal activity against ITC and FLC-susceptible Candida albicans ATCC MYA-2310 incubated for 48 hrs by modified CLSI M27-A3 protocol based method; assay type: functional; settings: ATCC MYA-2310, 48 h
Aspergillus terreus = experiment: Antifungal activity against Aspergillus terreus ATCC MYA-3633 incubated for 48 hrs by CLSI M38-A2 protocol based method; assay type: functional; settings: ATCC MYA-3633, 48 h; for MIC: read-out: MIC100
Pichia kudriavzevii = experiment: Antifungal activity against Candida krusei ATCC 6258 incubated for 48 hrs by modified CLSI M27-A3 protocol based method; assay type: functional; settings: ATCC 6258, 48 h; for MIC: read-out: MIC100; summary of the method: as §1
Nakaseomyces glabratus = experiment: Antifungal activity against Candida glabrata ATCC 2001 incubated for 48 hrs by modified CLSI M27-A3 protocol based method; assay type: functional; settings: ATCC 2001, 48 h
Candida albicans [7] = experiment: Antifungal activity against Candida albicans ATCC 64124 incubated for 48 hrs by modified CLSI M27-A3 protocol based method; assay type: functional; settings: ATCC 64124, 48 h
Aspergillus flavus = experiment: Antifungal activity against Aspergillus flavus ATCC MYA-3631 incubated for 48 hrs by CLSI M38-A2 protocol based method; assay type: functional; settings: ATCC MYA-3631, 48 h, read-out: MIC100
Candida albicans [8] = experiment: Antifungal activity against Candida albicans ATCC 10231 at 0.5 to 4 times MIC incubated for 3 to 24 hrs by time kill assay

Compound	MIC (Aspergillus nidulans) [µM]	MIC (Candida parapsilosis) [µM]	MIC (Candida albicans [1]) [µM]	MIC50 (Candida albicans [2]) [µM]	MIC50 (Candida albicans [3]) [µM]	MIC50 (Candida albicans [4]) [µM]	MIC50 (Candida albicans [5]) [µM]	MIC50 (Candida albicans [6]) [µM]	MIC (Aspergillus terreus) [µM]	MIC (Pichia kudriavzevii) [µM]	MIC50 (Nakaseomyces glabratus) [µM]	MIC50 (Candida albicans [7]) [µM]	MIC (Aspergillus flavus) [µM]	other results
CC(O)(Cn1cncn1)c1ccc(Cl)cc1Cl (stereo not drawn)	7.2 (≈ 1.96 µg/mL)	0.88 (≈ 0.239 µg/mL)	> 115	> 115	28.7 (≈ 7.81 µg/mL)	7.2 (≈ 1.96 µg/mL)	> 115	> 115	> 115	14.3 (≈ 3.89 µg/mL)	14.3 (≈ 3.89 µg/mL)	> 115	> 115	
CC[C@H](C)C[C@H](C)CCCCCCCCC(=O)N[C@H]1C[C@@H](O)[C@@H](NCCN)NC(=O)[C@@H]2[C@@H](O)CCN2C(=O)[C@H]([C@H](O)CCN)NC(=O)[C@H]([C@H](O)[C@@H](O)c2ccc(O)cc2)NC(=O)[C@@H]2C[C@@H](O)CN2C(=O)[C@H]([C@@H](C)O)NC1=O [CASPOFUNGIN]	> 26	1.6 (≈ 1.75 µg/mL)	0.8 (≈ 0.875 µg/mL)						> 25.8	0.4 (≈ 0.437 µg/mL)			> 25.8	MIC (Candida albicans [2]; read-out: MIC100): 0.4 µM (≈ 0.437 µg/mL); MIC (Candida albicans [3]; read-out: MIC100): 0.05 µM (≈ 0.0547 µg/mL); MIC (Candida albicans [4]): 0.1 µM (≈ 0.109 µg/mL); MIC (Candida albicans [5]; read-out: MIC100): 0.2 µM (≈ 0.219 µg/mL); MIC (Candida albicans [6]; read-out: MIC100): 0.1 µM (≈ 0.109 µg/mL); MIC (Nakaseomyces glabratus): 0.05 µM (≈ 0.0547 µg/mL); MIC (Candida albicans [7]): 0.2 µM (≈ 0.219 µg/mL)
CCCCCCC(O)(Cn1cncn1)c1cccc(Cl)c1 (stereo not drawn)	12.7 (≈ 3.91 µg/mL)	> 102	> 102	> 102	> 102	25.3 (≈ 7.79 µg/mL)	25.3 (≈ 7.79 µg/mL)	25.3 (≈ 7.79 µg/mL)	> 102	> 102	> 102	102 (≈ 31.3 µg/mL)	> 102	
CCCCCCCCCCCCC(O)(Cn1cncn1)c1ccc(F)cc1F (stereo not drawn)	1.2 (≈ 0.472 µg/mL)	5 (≈ 1.97 µg/mL)	> 79.5	> 79.5	19.8 (≈ 7.79 µg/mL)	> 79.5	19.8 (≈ 7.79 µg/mL)	19.8 (≈ 7.79 µg/mL)	9.9 (≈ 3.9 µg/mL)	> 79.5	2.5 (≈ 0.984 µg/mL)	> 79.5	> 79.5	
C[C@@H](c1ncncc1F)[C@](O)(Cn1cncn1)c1ccc(F)cc1F [VORICONAZOLE]				5.6 (≈ 1.96 µg/mL)	5.6 (≈ 1.96 µg/mL)	5.6 (≈ 1.96 µg/mL)	22.3 (≈ 7.79 µg/mL)	2.8 (≈ 0.978 µg/mL)			0.17 (≈ 0.0594 µg/mL)	11.2 (≈ 3.91 µg/mL)		MIC50 (Aspergillus nidulans): 0.06 µM (≈ 0.021 µg/mL); MIC50 (Candida parapsilosis): < 0.06 µM; MIC50 (Aspergillus terreus): 0.34 µM (≈ 0.119 µg/mL); MIC50 (Pichia kudriavzevii): 0.34 µM (≈ 0.119 µg/mL); Activity (Candida albicans [8]): Dose-dependent effect
CC(O)(Cn1cncn1)c1ccc(F)cc1F (stereo not drawn)	131 (≈ 31.3 µg/mL)	16.3 (≈ 3.9 µg/mL)	> 131	65.2 (≈ 15.6 µg/mL)	> 131	> 131	> 131	> 131	> 131	> 131	> 131	> 131	> 131	
CCC(O)(Cn1cncn1)c1ccc(F)cc1F (stereo not drawn)	124 (≈ 31.3 µg/mL)	1.9 (≈ 0.481 µg/mL)	61.6 (≈ 15.6 µg/mL)	30.8 (≈ 7.8 µg/mL)	61.6 (≈ 15.6 µg/mL)	124 (≈ 31.3 µg/mL)	> 124	> 124	> 124	30.8 (≈ 7.8 µg/mL)	> 124	> 124	> 124	
CCCCCC(O)(Cn1cncn1)c1cccc(F)c1 (stereo not drawn)	0.87 (≈ 0.241 µg/mL)	14.1 (≈ 3.91 µg/mL)	> 113	> 113	14.1 (≈ 3.91 µg/mL)	14.1 (≈ 3.91 µg/mL)	14.1 (≈ 3.91 µg/mL)	14.1 (≈ 3.91 µg/mL)	14.1 (≈ 3.91 µg/mL)	14.1 (≈ 3.91 µg/mL)	28.1 (≈ 7.79 µg/mL)	> 113	≥ 113	
